Measurements reported in ChEMBL document CHEMBL3785037, “Compound profiling and 3D-QSAR studies of hydrazone derivatives with activity against intracellular Trypanosoma cruzi” (Bioorg Med Chem, 2016).
pIC50: −log10 of the molar value.

Experiments:
[1] = Cytotoxicity against mouse NIH/3T3 cells after 4 days by CellTiter-Glo luminiscence assay; assay type: cell-based, NIH3T3; details: read-out: TC50
How it was run: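 Mouse embryonic fibroblasts were seeded at 1x10^3 cells/well onto pre-dispensed compounds (top concentration 100 μM) for 4 days at 37 °C, 5% CO2. Controls were 0.5% DMSO (100% viable) and amphotericin B 50 μM (100% toxicity). Viability was measured as ATP by CellTiter-Glo luminescence at room temperature. TC50 was obtained by nonlinear regression.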

HepG2 = assay: Cytotoxicity against human HepG2 cells 48 hrs by CellTiter-Glo luminiscence assay; assay type: functional; details: HepG2, 48 h, read-out: TC50 (the source's name)
How it was run: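 Human hepatoma cells were plated at 3,000 cells/well onto pre-dispensed compounds, handled as for the fibroblast assay, and incubated 48 h at 37 °C, 5% CO2. ATP-based viability was read by CellTiter-Glo luminescence after room-temperature incubation. TC50 was obtained by nonlinear regression.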

Trypanosoma cruzi = assay: Antitrypanosomal activity against intracellular amastigotes stage of recombinant Trypanosoma cruzi Tulahuen expressing beta galactosidase infected in NIH/3T3 cells assessed as growth inhibition after 4 days by HTS-ready assay; assay type: functional, organism-based; details: NIH3T3, 96 h; for pIC50: read-out: IC50; for IC50: read-out: pIC50 (converted)
How it was run: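 NIH-3T3 fibroblasts were mixed 1:1 with β-galactosidase-expressing Tulahuen trypomastigotes from LLC-MK2 culture supernatants, at 1x10^3 cells/well, onto pre-dispensed compounds (50 to 0.00085 μM, DMSO ≤0.5%). Cultures were held 4 days at 37 °C, 5% CO2. Resorufin-β-D-galactopyranoside (5 µM in PBS with Igepal) was added for 4 h at room temperature, and fluorescence was read at 531/595 nm. Untreated parasites served as negative control.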

[2] = Selectivity index, ratio of TC50 for mouse NIH/3T3 cells to IC50 for amastigotes stage of recombinant Trypanosoma cruzi Tulahuen expressing beta galactosidase infected in NIH/3T3 cells; assay type: toxicity, cell-based; details: read-out: Selectivity Index

pIC50 (Trypanosoma cruzi) | IC50 (Trypanosoma cruzi) [nM] | Structure (SMILES) | CC50 at 96 h [1] [µM] | CC50 (HepG2) [µM] | selectivity ratio [2]
5.79 | 1620 | NC(=S)N/N=C/CSc1ccc(Br)cc1 | 28.8 | 53.7 | 
< 4.30 |  | C/C(=N\N=C1\SC(C)C(=O)N1c1ccccc1)c1ccc(Cl)c(Cl)c1 (configuration not stated) | > 50.1 | > 100 | 
5.88 | 1320 | C/C(=N\Nc1nc(-c2ccc(F)cc2)cs1)c1ccccn1 | 4.9 | 91.2 | 
5.19 | 6460 | Cc1ccc(SC/C=N/NC(N)=S)cc1 | > 50.1 | > 100 | 
5.98 | 1050 | C/C(=N\Nc1nc(-c2ccc(Cl)cc2)cs1)c1ccccn1 | 5.25 | > 100 | 
< 4.30 |  | CCC1S/C(=N/N=C(\C)c2ccc(Cl)c(Cl)c2)N(c2ccccc2)C1=O (configuration not stated) | > 50.1 | > 100 | 
5.95 | 1120 | C/C(=N\Nc1nc(-c2ccccc2)cs1)c1ccccn1 | 3.89 | 91.2 | 
5.66 | 2190 | C(=N\Nc1nc(-c2ccccc2)cs1)/c1ccccn1 | 17 | > 100 | 
< 4.30 |  | C/C(=N\N=C1\SC(C(C)C)C(=O)N1c1ccccc1)c1ccc(Cl)c(Cl)c1 (configuration not stated) | > 50.1 | > 100 | 
5.90 | 1260 | C/C(=N\Nc1nc(-c2ccc(Cl)c(Cl)c2)cs1)c1ccccn1 | 2.34 | > 100 | 
5.73 | 1860 | Clc1ccc(-c2csc(N/N=C/c3ccccn3)n2)cc1 | > 50.1 | > 100 | 26.9
5.57 | 2690 | COc1ccc(-c2csc(N/N=C/c3ccccn3)n2)cc1 | 11.5 | > 100 | 
4.74 | 18200 | CC/C(=N\Nc1nc(-c2ccccc2)cs1)c1cccc(Br)c1 | 26.3 | > 100 | 
4.52 | 30200 | CC/C(=N\Nc1nc(-c2ccc(OC)cc2)cs1)c1cccc(Br)c1 | > 50.1 | > 100 | 
5.79 | 1620 | O=[N+]([O-])c1cccc(-c2csc(N/N=C/c3ccccn3)n2)c1 | 38 | > 100 | 23.5
4.79 | 16200 | C/C(=N\Nc1nc(-c2ccc(F)cc2)cs1)c1ccc(Cl)c(Cl)c1 | 28.2 | > 100 | 
5.64 | 2290 | Fc1ccc(-c2csc(N/N=C/c3ccccn3)n2)cc1 | > 50.1 | 18.2 | 
5.98 | 1050 | Clc1ccc(-c2csc(N/N=C/c3ccccn3)n2)c(Cl)c1 | 14.5 | > 100 | 
5.59 | 2570 | NC(=S)N/N=C/CSc1cc(Cl)ccc1Cl | > 50.1 | > 100 | 
5.87 | 1350 | C/C(=N\Nc1nc(-c2ccc(Br)cc2)c(C)s1)c1ccccn1 | 2 | > 100 | 
5.65 | 2240 | Brc1ccc(-c2csc(N/N=C/c3ccccn3)n2)cc1 | 14.1 | > 100 | 
4.77 | 17000 | COc1ccc(-c2csc(N/N=C(\C)c3ccc(Cl)c(Cl)c3)n2)cc1 | > 50.1 | > 100 | 
5.86 | 1380 | Cc1sc(N/N=C/c2ccccn2)nc1-c1ccc(Br)cc1 | 18.6 | > 100 | 
5.08 | 8320 | C/C(=N\Nc1nc(C)cs1)c1ccc(Cl)c(Cl)c1 | 38.9 | > 100 | 
5.49 | 3240 | Cc1cccc(SC/C=N/NC(N)=S)c1 | > 50.1 | > 100 | 

pIC50 (Trypanosoma cruzi) | IC50 (Trypanosoma cruzi) [nM] | Structure (SMILES) | CC50 at 96 h [1] [µM] | CC50 (HepG2) [µM] | selectivity ratio [2]
5.49 | 3240 | Cc1ccc(C)c(SC/C=N/NC(N)=S)c1 | 20.9 | > 100 | 
5.68 | 2090 | NC(=S)N/N=C/CSc1ccc(Cl)cc1 | 39.8 | 75.9 | 
5.31 | 4900 | C/C(=N\Nc1nc(-c2ccccc2)c(C)s1)c1ccc(Cl)c(Cl)c1 | 28.2 | > 100 | 
5.81 | 1550 | C/C(=N\Nc1nc(-c2ccc(Cl)cc2Cl)cs1)c1ccccn1 | 2 | > 100 | 
6.00 | 1000 | C/C(=N\Nc1nc(-c2ccc(Br)cc2)cs1)c1ccccn1 | 3.98 | 85.1 | 
6.10 | 794 | Clc1ccc(-c2csc(N/N=C/c3ccccn3)n2)cc1Cl | 10.7 | > 100 | 
5.31 | 4900 | Cc1ccccc1SC/C=N/NC(N)=S | > 50.1 | > 100 | 
5.75 | 1780 | NC(=S)N/N=C/CSc1cccc(Cl)c1 | > 50.1 | > 100 | 28.1
6.20 |  | C/C(=N\N=C(\N)S)c1ccc(Cl)c(Cl)c1 | 17.8 | 43.6 | 
5.77 | 1700 | C/C(=N\Nc1nc(-c2ccc(C)cc2)cs1)c1ccccn1 | 4.47 | > 100 | 
4.76 | 17400 | COc1ccc(SC/C=N/NC(N)=S)cc1 | 0.52 | > 100 | 
4.96 |  | O=[N+]([O-])c1ccc(-c2csc(N/N=C/c3ccccn3)n2)cc1 | > 50.1 | > 100 | 
5.23 | 5890 | NC(=S)N/N=C/CSc1ccc(F)cc1 | > 50.1 | > 100 | 
4.58 | 26300 | CC/C(=N\Nc1nc(-c2ccc(C)cc2)cs1)c1cccc(Br)c1 | > 50.1 | > 100 | 
4.64 | 22900 | CC/C(=N\Nc1nc(-c2cccc([N+](=O)[O-])c2)cs1)c1cccc(Br)c1 | 38 | > 100 | 
6.05 | 891 | C/C(=N\Nc1nc(-c2cccc([N+](=O)[O-])c2)cs1)c1ccccn1 | 3.63 | > 100 | 
4.77 |  | CNC(=S)N/N=C(\C)c1ccc(Cl)c(Cl)c1 | > 50.1 | > 100 | 
5.58 | 2630 | Cc1ccc(-c2csc(N/N=C/c3ccccn3)n2)cc1 | 43.6 | > 100 | 
5.90 | 1260 | C/C(=N\Nc1nc(-c2ccc([N+](=O)[O-])cc2)cs1)c1ccccn1 | 20.9 | > 100 | 
5.47 | 3390 | C(=N\Nc1nc(-c2cccc3ccccc23)cs1)/c1ccccn1 | 7.24 | > 100 | 
6.03 | 933 | C/C(=N\Nc1nc(-c2cccc3ccccc23)cs1)c1ccccn1 | 4.47 | > 100 | 
5.03 | 9330 | NC(=S)N/N=C/CSc1ccccc1 | 3.55 | > 100 | 
5.65 | 2240 | COc1ccc(-c2csc(N/N=C(\C)c3ccccn3)n2)cc1 | 3.47 | > 100 | 
5.51 | 3090 | NC(=S)N/N=C/CSc1ccccc1Cl | > 50.1 | > 100 | 
4.61 | 24500 | CC/C(=N\Nc1nc(-c2ccc(Br)cc2)c(C)s1)c1cccc(Br)c1 | 33.1 | > 100 | 
